Screens: PubChem, Sanford-Burnham Center for Chemical Genomics
Hits are enriched below; roughly 2.4% of the tested compounds scored in any of these assays.
STEP block: inhibitors of human striatal-enriched phosphatase STEP. P54829. recombinant STEP, OMFP fluorogenic substrate, fluorescence. inhibition, % at 20 µM. hit rate 0.25% among 360,000. AID 588621;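 active = inhibition at 20 µM, scaled per plate between control wells, above about 37%, limit read from the data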;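 note: 0% = DMSO with enzyme and substrate and 100% = substrate only without enzyme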
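System: STEP phosphatase, cell-free reaction; Buffer or medium: Bis-Tris pH 6.0 buffer with DTT, detergent; Incubation: 20 min at room temperature, dark; Measured by: fluorescence, 480/540 nm.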
NadD block: NadD (S. aureus) enzyme inhibition; purified NadD enzyme, colorimetric absorbance read-out; inhibition, % at 20 µM; hit rate 0.78% among 360,000; AID 602399; in the data active = inhibition above about 26%
Scp1 inh: blocks human Scp-1 phosphatase activity; Q9GZU7; Recombinant Scp1, phosphopeptide, malachite green phosphate absorbance; inhibition, % at 20 µM; hit rate 0.88% among 340,000; AID 493091;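 active = inhibition above about 50% at 20 µM, limit read from the data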;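 note: plate controls were DMSO wells with enzyme for no effect and wells lacking enzyme for full effect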
Target sequence (Q9GZU7 76-261 limits assumed): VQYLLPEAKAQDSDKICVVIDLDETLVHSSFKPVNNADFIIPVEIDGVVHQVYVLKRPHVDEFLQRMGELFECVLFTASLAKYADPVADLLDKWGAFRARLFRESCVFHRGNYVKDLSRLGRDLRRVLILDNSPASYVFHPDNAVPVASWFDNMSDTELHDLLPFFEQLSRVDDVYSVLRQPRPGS
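Incubation: 45 min enzyme reaction at room temperature / System: truncated SCP-1 phosphatase (76-261aa) / Reagent: Phospho 17-mer peptide substrate / Buffer or medium: Acidic Tris acetate buffer with magnesium and detergent / Signal: absorbance at 630 nm / Doses: one concentration, 20 µM, with 1.0% DMSO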
LMPTP block: blocks human LMPTP phosphatase. P24666. recombinant LMPTP-A, OMFP fluorogenic substrate, fluorescence intensity. inhibition, % at 20 µM. hit rate 0.22% among 360,000;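 active = compounds that cut the enzyme signal by at least half of the control window in the single-dose screen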;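 note: plate controls were DMSO wells with enzyme plus substrate for no effect and substrate without enzyme for full effect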
Target sequence (P24666 whole entry, looked up): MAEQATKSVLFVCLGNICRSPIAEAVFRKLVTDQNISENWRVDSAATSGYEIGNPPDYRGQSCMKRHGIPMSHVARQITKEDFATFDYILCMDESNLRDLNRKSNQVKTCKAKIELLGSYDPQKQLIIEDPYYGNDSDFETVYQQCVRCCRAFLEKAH
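Assay system: LMPTP-A, protein tyrosine phosphatase of low molecular weight / Medium: pH 6.0 Bis-Tris buffer with DTT and Triton X-100 / Schedule: 50 min enzyme reaction at room temperature, protected from light / Measured by: endpoint fluorescence intensity from OMFP dephosphorylation / Read-out basis: % inhibition relative to no-enzyme and uninhibited control wells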
DNMT1 inh: DNMT1 (human) enzyme inhibition. P26358. DNMT1 molecular beacon, Hinp1I cleavage, fluorescence. inhibition (reported as % activation of signal), % at 10 µM. hit rate 0.83% among 360,000. AID 588458; in the data active = inhibition above about 50%
SUMO1-SIM PPI: alters human SUMO1 binding to SIM partners; P63165; SUMO1 binding to a labelled peptide, TR-FRET, 1 h; inhibition, % at 20 µM; hit rate 0.33% among 360,000; AID 602429; in the data active = inhibition above about 37%
Target sequence (P63165 whole entry, looked up): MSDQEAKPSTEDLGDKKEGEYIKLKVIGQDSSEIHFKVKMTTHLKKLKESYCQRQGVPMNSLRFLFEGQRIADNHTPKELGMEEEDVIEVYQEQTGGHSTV
NadD inh conf: NadD (S. aureus) inhibition, single concentration confirmation | shares compounds with NadD block | purified S. aureus NadD, colorimetric enzyme assay | inhibition, % at 20 µM | hit rate 13% among 2,000; in the data active = inhibition mostly above about 42%, no sharp cut-off; inactive = mostly below about 42%
Starred values were filed as active, the others as inactive; . = not tested or not shown.

SMILES	STEP block	NadD block	Scp1 inh	LMPTP block	DNMT1 inh	SUMO1-SIM PPI	NadD inh conf
O=C(c1ccco1)N1CCN(Cc2cccc([N+](=O)[O-])c2)CC1	3	4	-3	-2	-1	-13	.
Cc1sc2nc(C3CC3)nc(N3CCN(S(=O)(=O)c4ccc(F)cc4)CC3)c2c1C	6	35*	17	5	-5	20	6
CC(C)C[C@@H](CNCC(=O)[C@H](Cc1c[nH]c2ccccc12)NC(=O)c1[nH]cnc1C(=O)N[C@@H](C)CN)NC(=O)c1nc[nH]c1C(=O)N[C@@H](Cc1ccccc1)C(=O)O	-2	34*	-8	-5	-18	8	43
O=C1c2ccccc2C(=O)N1Cc1ccco1	-7	8	-10	0	0	-8	.
COc1ccccc1NS(=O)(=O)c1cc(NC(=O)Nc2cccc(C)c2)ccc1N1CCCCC1	-1	30*	11	3	-6	1	47
Cc1cc(O)c(-c2cc(C(=O)Nc3sc4c(c3C(=O)NCc3ccco3)CCC4)[nH]n2)cc1C	-2	36*	43	2	-6	1	-1
O=C(NCCc1ccccn1)c1c(-c2ccccc2)sc2ccccc12	-3	-3	0	-1	8	-7	.
C/C=C/C=N/Nc1nc(-c2ccc([N+](=O)[O-])cc2)cs1	2	6	-5	-1	3	-18	.
Oc1ccc2ccccc2c1/C=C/c1ccc2c(Br)cc(Br)c(O)c2n1	-3	58*	10	4	-42	-8	33
Cc1cccc(Nc2nnc(SC/C(O)=C(\C#N)c3nc4ccccc4[nH]3)s2)c1	-3	32*	-4	1	-18	19	38
CCCOc1ccc(N)cc1N	1	44*	1	22	-7	30	-3
O=C(/C=C/c1ccco1)NC(=S)Nc1cccc(-c2nc3ccccc3s2)c1	-1	62*	-14	5	32	23	13
CCOC(=O)N1CCN(c2c(NCCOC)c(=O)c2=O)CC1	-3	1	3	-1	4	-1	.
COc1ccc2c(c1)nc(-c1cccc(Br)c1)c(=O)n2C(c1ccccn1)c1nc2ccccc2[nH]1 (stereo unspecified)	-2	46*	.	2	-20	16	32
Cc1cc(C)n2nc(C(=O)OCC(=O)c3ccccc3Cl)nc2n1	2	-2	-2	0	-2	1	.
CCCCOc1cccc(C2/C(=C(\O)c3ccc4c(c3)OCCO4)C(=O)C(=O)N2CCN2CCOCC2)c1 (stereo unspecified)	0	47*	0	1	-4	-5	46
O=C(NC(=S)Nc1cccc(S(=O)(=O)NC2=NCCC2)c1)c1cc(-c2ccco2)nc2ccccc12	5	41*	-6	15	11	22	52*
CC(C)C[C@H]1CN([C@@H](CC(C)C)CN2CCC[C@@H]2CN2C(=S)NC[C@@H]2Cc2ccc(O)cc2)C(=S)N1CC1CCCCC1	12	30*	.	6	-10	8	11
O=C1c2ccccc2NC(c2ccc(O)c(O)c2)N1c1ccccc1Cl (stereo unspecified)	-2	4	1	1	6	-3	.
O=C(CN1CCN(S(=O)(=O)c2ccccc2)CC1)NC(=O)NCc1ccco1	1	-2	21	-2	0	-3	.
Cc1c(Cl)c([N+](=O)[O-])nn1CCCC(=O)NC1CCCCC1	-2	-6	-6	0	-2	-8	.
O=C(N/N=C/c1ccc(F)cc1)c1ccccc1	2	-5	-5	1	1	0	.
c1cncc(-c2nc(NCC3CCCO3)c3ccccc3n2)c1 (stereo unspecified)	-2	0	4	12	2	4	.
COc1c(F)c(F)c(C(=O)Nc2c(C)cc(Br)cc2C)c(F)c1F	0	-7	0	-1	6	5	.
Cc1ccc(C(=O)N2CCN(C3c4cccc5cccc(c45)C3NS(=O)(=O)c3ccccc3)CC2)cc1 (stereo unspecified)	3	36*	6	3	-10	-6	19
SMILES	STEP block	NadD block	Scp1 inh	LMPTP block	DNMT1 inh	SUMO1-SIM PPI	NadD inh conf
COc1ccc(/C=C2\SC(=S)N(CCC(=O)Nc3ccccc3C(=O)O)C2=O)cc1	2	1	1	1	-1	-1	.
Cc1c(C)c2ccc(OCC(=O)N[C@@H](Cc3ccccc3)C(=O)O)cc2oc1=O	-2	5	-1	0	-2	8	.
O=C1[C@H]2[C@@H](c3ccc(Cl)cc3)N3C(=O)N(c4cccc(Br)c4)C(=O)[C@@]3(Cc3ccc(Cl)cc3)[C@H]2C(=O)N1C1CCCCC1	2	32*	-11	3	0	-1	-1
Cc1ccc(-c2nsc3c(N4CCC(C(N)=O)CC4)ncnc23)cc1	-3	31*	8	-1	-4	-5	6
C=CCn1c(SCC(=O)Nc2ccccc2CC)nnc1-c1ccncc1	-4	-11	-8	-1	1	-1	.
Cc1ccc(C(=O)OCC(=O)Nc2sc3c(c2C#N)CCCCC3)cc1NC(=O)c1ccco1	-2	36*	-5	3	-11	6	12
O=C1C2C3C=CC(C3)C2C(=O)N1Nc1c(Cl)cc(Cl)cc1Cl (stereo unspecified)	-1	-4	-4	0	1	-5	.
COc1ccccc1NC(=O)N(C)C[C@@H]1OCc2cnnn2CCCC(=O)N([C@@H](C)CO)C[C@H]1C	-1	3	.	0	3	-1	.
COc1ccccc1Cc1c(-c2ccco2)nc2ccc(Cl)cn12	0	30*	.	6	25	4	6
COc1ccc(N/C=C2\C(=O)CCc3c2oc2cc(Cl)c(O)c(Cl)c32)cc1	-5	44*	-14	2	7	16	-2
CC12CN(NC(=O)c3ccccc3F)C3(C#N)CC1CCC23C (stereo unspecified)	0	-6	-7	1	1	-2	.
COc1ccc(C(=O)Nc2cccc(/C=C(\CCC(=O)O)c3nc4ccccc4s3)c2)cc1	-7	55*	6	5	-6	-3	29
CCCN1CCN(CCCNC(=O)c2ccccc2NC(=O)C2=C(C)OCCS2)CC1	-2	-10	4	-6	1	-6	.
